Reference: ChEMBL document CHEMBL5678815 (Clin Cancer Res, 2017)
Active and inactive are the calls of the source. No cut-off for these calls is given here.

Legend:
[1] = target: Serine/threonine-protein kinase 26 (Homo sapiens) (UniProt Q9P289); assay: Inhibition of human MST4 assessed as remaining activity at 1 uM by ATP-competition binding assay relative to control
Method in brief: (§1)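 Single-point profiling at 1μM in an ATP-site-dependent competition binding assay across a panel of 395 human kinases, including mutant forms. The read-out is kinase binding signal in the presence of test agent, expressed as inhibition relative to the control signal. This screen assessed noncovalent binding interactions.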

[2] = target: Ephrin type-A receptor 1 (Homo sapiens) (UniProt P21709); assay: Inhibition of human EPHA1 assessed as remaining activity at 1 uM by ATP-competition binding assay relative to control
Method in brief: (§2)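 KINOMEscan ATP-site-dependent competition binding panel of 395 human kinases, with compound tested at 1 μM. Binding is reported as remaining signal relative to control.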

[3] = target: cAMP-dependent protein kinase catalytic subunit beta (Homo sapiens) (UniProt P22694); assay: Inhibition of human PKAC-beta assessed as remaining activity at 1 uM by ATP-competition binding assay relative to control
Method in brief: (§3)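 Single-concentration (1 μM) screen in an ATP-site-dependent competition binding assay (KINOMEscan, outsourced) covering 395 human kinases, mutants included. Non-covalent binding was read as the remaining signal relative to the control signal.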

[4] = target: Serine/threonine-protein kinase PAK 1 (Homo sapiens) (UniProt Q13153); assay: Inhibition of human PAK1 assessed as remaining activity at 1 uM by ATP-competition binding assay relative to control; method in brief: as §1
[5] = target: Epidermal growth factor receptor (Homo sapiens) (UniProt P00533); assay: Inhibition of human EGFR assessed as remaining activity at 1 uM by ATP-competition binding assay relative to control; method in brief: as §2
[6] = target: Serine/threonine-protein kinase SIK1 (Homo sapiens) (UniProt P57059); assay: Inhibition of human SIK assessed as remaining activity at 1 uM by ATP-competition binding assay relative to control; method in brief: as §3
[7] = target: NT-3 growth factor receptor (Homo sapiens) (UniProt Q16288); assay: Inhibition of human TRKC assessed as remaining activity at 1 uM by ATP-competition binding assay relative to control; method in brief: as §3
[8] = target: Dual specificity protein kinase TTK (Homo sapiens) (UniProt P33981); assay: Inhibition of human TTK assessed as remaining activity at 1 uM by ATP-competition binding assay relative to control; method in brief: as §3
[9] = target: Cyclin-dependent kinase 7 (Homo sapiens) (UniProt P50613); assay: Inhibition of human CDK7 assessed as remaining activity at 1 uM by ATP-competition binding assay relative to control; method in brief: as §2
[10] = target: Non-receptor tyrosine-protein kinase TNK1 (Homo sapiens) (UniProt Q13470); assay: Inhibition of human TNK1 assessed as remaining activity at 1 uM by ATP-competition binding assay relative to control; method in brief: as §3
[11] = Antitumor activity against human CLL mononuclear cells xenografted NSG mouse assessed as inhibition in the phosphorylation of ERK at 0.3 mg/ml preadministered with compound via drinking water and measured after 3 weeks by flow cytometry analysis relative to control; format: functional; settings: CLL mononuclear cell, 504 h
Method in brief: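 Primary CLL patient mononuclear cells (1 × 10^8 per mouse) engrafted into NSG mice on day 0 after busulfan priming on day −1. Vehicle or drug was given in drinking water from day −1. Mice were killed 3 weeks after engraftment; spleens homogenized, filtered and RBC-lysed; whole blood collected. Six patients, 2–5 mice per patient; paired t-test per patient.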

[12] = target: Mitogen-activated protein kinase kinase kinase 4 (Homo sapiens) (UniProt Q9Y6R4); assay: Inhibition of human MAP3K4 assessed as remaining activity at 1 uM by ATP-competition binding assay relative to control; method in brief: as §1
[13] = target: Ephrin type-B receptor 2 (Homo sapiens) (UniProt P29323); assay: Inhibition of human EPHB2 assessed as remaining activity at 1 uM by ATP-competition binding assay relative to control; method in brief: as §1
[14] = tested on: Epidermal growth factor receptor (Homo sapiens), P00533 [L858R]; assay: Inhibition of human EGFR L858R mutant assessed as remaining activity at 1 uM by ATP-competition binding assay relative to control
Method in brief: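 KINOMEscan ATP-site-dependent competition binding assay across a 395-kinase human panel including mutants; compound tested at 1μM; binding expressed relative to control signal.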

[15] = target: Serine/threonine-protein kinase PAK 4 (Homo sapiens) (UniProt O96013); assay: Inhibition of human PAK4 assessed as remaining activity at 1 uM by ATP-competition binding assay relative to control; method in brief: as §1
[16] = target: Receptor tyrosine-protein kinase erbB-4 (Homo sapiens) (UniProt Q15303); assay: Inhibition of human ERBB4 at <100 nM by ATP-Competition Binding Assay
[17] = target: Dual specificity protein kinase CLK2 (Homo sapiens) (UniProt P49760); assay: Inhibition of human CLK2 assessed as remaining activity at 1 uM by ATP-competition binding assay relative to control; method in brief: as §2
[18] = target: cAMP-dependent protein kinase catalytic subunit alpha (Homo sapiens) (UniProt P17612); assay: Inhibition of human PKAC-alpha assessed as remaining activity at 1 uM by ATP-competition binding assay relative to control; method in brief: as §3
[19] = target: LIM domain kinase 1 (Homo sapiens) (UniProt P53667); assay: Inhibition of human LIMK1 assessed as remaining activity at 1 uM by ATP-competition binding assay relative to control; method in brief: as §1
[20] = target: Mitogen-activated protein kinase kinase kinase 19 (Homo sapiens) (UniProt Q56UN5); assay: Inhibition of human YSK4 assessed as remaining activity at 1 uM by ATP-competition binding assay relative to control; method in brief: as §3
[21] = target: Casein kinase I isoform gamma-3 (Homo sapiens) (UniProt Q9Y6M4); assay: Inhibition of human CSNK1G3 assessed as remaining activity at 1 uM by ATP-competition binding assay relative to control; method in brief: as §2
[22] = target: SRSF protein kinase 1 (Homo sapiens) (UniProt Q96SB4); assay: Inhibition of human SRPK1 assessed as remaining activity at 1 uM by ATP-competition binding assay relative to control; method in brief: as §3
Splenocyte = assay: In vivo inhibition of BCR signaling in female […] mouse assessed as […] CD69 expression at 1 to 3 mg/kg, po administered and measured after stimulation with anti-IgM for 18 h by flow cytometry analysis; format: functional, organism-based; settings: dose 1-3 mg/kg
Method in brief: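 Female C57BL/6 mice (5 per group per dose) were gavaged orally at 0.1–30 mg/kg. At 3 h, splenocytes were stimulated with anti-mouse IgM 10 μg/mL for 18 h at 37°C, 5% CO2. After Fc block, cells were stained for CD19 and CD69 with 7-AAD viability dye; >5,000 gated CD19+ cells acquired by flow cytometry.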

[23] = target: Calcium/calmodulin-dependent protein kinase type 1 (Homo sapiens) (UniProt Q14012); assay: Inhibition of human CAMK1 assessed as remaining activity at 1 uM by ATP-competition binding assay relative to control; method in brief: as §2
[24] = tested on: Mast/stem cell growth factor receptor Kit (Homo sapiens), P10721 [D816V]; assay: Inhibition of human KIT D816V mutant assessed as remaining activity at 1 uM by ATP-competition binding assay relative to control; method in brief: as §1
[25] = target: Calcium/calmodulin-dependent protein kinase type II subunit gamma (Homo sapiens) (UniProt Q13555); assay: Inhibition of human CAMK2G assessed as remaining activity at 1 uM by ATP-competition binding assay relative to control; method in brief: as §2

Sequence of LIM domain kinase 1 (Homo sapiens) (P53667 whole entry, looked up, the tested form may be a part): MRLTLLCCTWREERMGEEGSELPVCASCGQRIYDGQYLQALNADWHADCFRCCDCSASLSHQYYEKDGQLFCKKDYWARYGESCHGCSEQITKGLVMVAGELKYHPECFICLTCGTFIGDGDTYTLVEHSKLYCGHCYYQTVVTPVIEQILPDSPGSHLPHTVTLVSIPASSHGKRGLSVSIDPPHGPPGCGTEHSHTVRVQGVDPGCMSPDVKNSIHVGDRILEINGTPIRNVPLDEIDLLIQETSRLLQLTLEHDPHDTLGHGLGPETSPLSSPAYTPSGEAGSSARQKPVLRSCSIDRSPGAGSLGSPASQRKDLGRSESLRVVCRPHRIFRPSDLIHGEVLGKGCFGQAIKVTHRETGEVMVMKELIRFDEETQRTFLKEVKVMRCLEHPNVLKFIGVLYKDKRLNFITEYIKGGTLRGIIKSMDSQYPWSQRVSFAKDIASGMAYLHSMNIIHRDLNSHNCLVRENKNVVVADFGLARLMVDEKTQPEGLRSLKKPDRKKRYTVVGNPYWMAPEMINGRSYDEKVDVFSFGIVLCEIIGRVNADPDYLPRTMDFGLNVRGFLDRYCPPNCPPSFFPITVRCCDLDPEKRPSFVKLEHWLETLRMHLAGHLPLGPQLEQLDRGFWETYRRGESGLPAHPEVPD
Sequence of Serine/threonine-protein kinase PAK 1 (Homo sapiens) (Q13153 whole entry): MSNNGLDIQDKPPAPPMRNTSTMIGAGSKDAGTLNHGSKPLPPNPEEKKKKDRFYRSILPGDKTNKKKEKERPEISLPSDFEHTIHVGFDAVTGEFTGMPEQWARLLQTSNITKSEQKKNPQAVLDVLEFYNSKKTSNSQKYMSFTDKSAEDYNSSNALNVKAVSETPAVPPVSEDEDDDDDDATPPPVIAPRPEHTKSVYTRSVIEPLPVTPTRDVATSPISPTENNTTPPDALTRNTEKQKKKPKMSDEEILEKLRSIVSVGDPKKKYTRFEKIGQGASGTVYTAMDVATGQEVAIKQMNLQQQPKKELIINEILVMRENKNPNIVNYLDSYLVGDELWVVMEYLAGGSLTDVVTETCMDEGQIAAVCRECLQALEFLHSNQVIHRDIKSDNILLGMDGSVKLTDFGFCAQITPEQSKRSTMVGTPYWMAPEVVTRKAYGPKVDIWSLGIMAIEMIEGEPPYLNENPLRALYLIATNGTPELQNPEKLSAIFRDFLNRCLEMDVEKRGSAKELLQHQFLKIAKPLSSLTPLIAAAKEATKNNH
Sequence of Ephrin type-B receptor 2 (Homo sapiens) (P29323 whole entry): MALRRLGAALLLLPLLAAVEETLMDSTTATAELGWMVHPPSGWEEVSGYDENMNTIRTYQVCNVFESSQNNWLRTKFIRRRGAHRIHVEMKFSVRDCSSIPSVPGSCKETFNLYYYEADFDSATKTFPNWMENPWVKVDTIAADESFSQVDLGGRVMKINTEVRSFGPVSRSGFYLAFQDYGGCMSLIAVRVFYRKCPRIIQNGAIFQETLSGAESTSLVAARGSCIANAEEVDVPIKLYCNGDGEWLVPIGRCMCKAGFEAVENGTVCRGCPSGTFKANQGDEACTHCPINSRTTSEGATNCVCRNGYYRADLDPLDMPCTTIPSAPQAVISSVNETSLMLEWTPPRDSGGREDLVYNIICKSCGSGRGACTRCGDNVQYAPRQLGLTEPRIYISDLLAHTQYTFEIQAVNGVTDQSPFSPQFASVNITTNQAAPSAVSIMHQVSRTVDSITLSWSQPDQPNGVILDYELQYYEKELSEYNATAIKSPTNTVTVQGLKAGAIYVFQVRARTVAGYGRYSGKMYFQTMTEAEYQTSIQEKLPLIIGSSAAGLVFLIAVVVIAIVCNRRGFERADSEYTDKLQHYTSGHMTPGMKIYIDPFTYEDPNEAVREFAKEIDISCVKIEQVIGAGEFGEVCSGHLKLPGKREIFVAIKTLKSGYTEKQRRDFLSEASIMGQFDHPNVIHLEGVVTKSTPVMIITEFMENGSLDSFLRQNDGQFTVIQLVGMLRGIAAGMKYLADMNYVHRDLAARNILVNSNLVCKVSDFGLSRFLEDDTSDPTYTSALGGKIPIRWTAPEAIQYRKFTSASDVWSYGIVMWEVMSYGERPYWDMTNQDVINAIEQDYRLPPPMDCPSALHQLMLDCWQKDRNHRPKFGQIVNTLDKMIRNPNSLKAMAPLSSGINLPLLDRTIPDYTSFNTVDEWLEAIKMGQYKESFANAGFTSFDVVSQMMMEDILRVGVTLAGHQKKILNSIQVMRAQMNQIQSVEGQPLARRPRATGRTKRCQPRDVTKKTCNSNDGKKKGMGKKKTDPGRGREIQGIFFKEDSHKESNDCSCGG
Sequence of NT-3 growth factor receptor (Homo sapiens) (Q16288 32-839 limits assumed): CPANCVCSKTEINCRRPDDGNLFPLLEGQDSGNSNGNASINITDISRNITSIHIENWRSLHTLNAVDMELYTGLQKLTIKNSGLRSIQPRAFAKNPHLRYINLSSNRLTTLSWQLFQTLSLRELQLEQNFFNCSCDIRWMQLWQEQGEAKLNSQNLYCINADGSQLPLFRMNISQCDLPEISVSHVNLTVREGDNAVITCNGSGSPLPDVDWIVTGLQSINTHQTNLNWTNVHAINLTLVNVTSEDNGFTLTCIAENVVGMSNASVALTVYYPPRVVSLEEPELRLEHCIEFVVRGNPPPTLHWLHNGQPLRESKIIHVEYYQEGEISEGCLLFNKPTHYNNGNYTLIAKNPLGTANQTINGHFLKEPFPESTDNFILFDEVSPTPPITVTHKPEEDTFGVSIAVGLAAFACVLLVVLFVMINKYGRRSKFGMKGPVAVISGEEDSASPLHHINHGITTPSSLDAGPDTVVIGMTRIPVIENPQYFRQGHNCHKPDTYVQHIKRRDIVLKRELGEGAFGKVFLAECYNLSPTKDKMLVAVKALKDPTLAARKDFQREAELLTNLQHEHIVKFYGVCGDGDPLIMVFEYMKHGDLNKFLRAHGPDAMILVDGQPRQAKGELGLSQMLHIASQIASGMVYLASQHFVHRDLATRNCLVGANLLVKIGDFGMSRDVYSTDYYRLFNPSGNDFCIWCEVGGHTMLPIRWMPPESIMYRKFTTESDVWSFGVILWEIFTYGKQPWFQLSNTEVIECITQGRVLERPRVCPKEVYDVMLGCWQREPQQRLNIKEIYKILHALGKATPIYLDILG
Sequence of Serine/threonine-protein kinase PAK 4 (Homo sapiens) (O96013 whole entry, looked up): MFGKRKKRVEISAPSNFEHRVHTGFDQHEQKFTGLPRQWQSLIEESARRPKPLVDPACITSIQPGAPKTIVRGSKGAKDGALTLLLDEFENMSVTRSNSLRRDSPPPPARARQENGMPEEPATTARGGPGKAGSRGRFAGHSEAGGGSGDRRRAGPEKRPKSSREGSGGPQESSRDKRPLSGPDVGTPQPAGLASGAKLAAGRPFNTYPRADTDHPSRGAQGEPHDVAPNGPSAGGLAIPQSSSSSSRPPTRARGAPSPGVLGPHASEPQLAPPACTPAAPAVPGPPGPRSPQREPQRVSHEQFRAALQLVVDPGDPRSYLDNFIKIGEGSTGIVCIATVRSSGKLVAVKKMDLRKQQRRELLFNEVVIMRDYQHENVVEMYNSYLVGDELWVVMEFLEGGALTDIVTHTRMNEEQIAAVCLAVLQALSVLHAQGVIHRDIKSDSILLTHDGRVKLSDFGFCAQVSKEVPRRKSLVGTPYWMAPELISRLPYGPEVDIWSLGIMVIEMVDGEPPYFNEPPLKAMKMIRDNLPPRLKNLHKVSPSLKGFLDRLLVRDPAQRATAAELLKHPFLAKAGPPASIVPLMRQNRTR
Sequence of Calcium/calmodulin-dependent protein kinase type 1 (Homo sapiens) (Q14012 whole entry, looked up): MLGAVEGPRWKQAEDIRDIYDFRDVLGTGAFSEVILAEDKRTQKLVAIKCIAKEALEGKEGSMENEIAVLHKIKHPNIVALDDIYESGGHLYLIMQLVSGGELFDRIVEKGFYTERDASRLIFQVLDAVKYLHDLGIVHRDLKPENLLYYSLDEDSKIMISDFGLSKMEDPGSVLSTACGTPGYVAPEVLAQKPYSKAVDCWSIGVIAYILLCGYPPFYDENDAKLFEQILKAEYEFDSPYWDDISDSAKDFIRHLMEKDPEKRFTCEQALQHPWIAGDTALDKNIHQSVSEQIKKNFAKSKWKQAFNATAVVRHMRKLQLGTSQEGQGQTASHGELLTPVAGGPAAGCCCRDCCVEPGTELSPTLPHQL
Sequence of Cyclin-dependent kinase 7 (Homo sapiens) (P50613 whole entry): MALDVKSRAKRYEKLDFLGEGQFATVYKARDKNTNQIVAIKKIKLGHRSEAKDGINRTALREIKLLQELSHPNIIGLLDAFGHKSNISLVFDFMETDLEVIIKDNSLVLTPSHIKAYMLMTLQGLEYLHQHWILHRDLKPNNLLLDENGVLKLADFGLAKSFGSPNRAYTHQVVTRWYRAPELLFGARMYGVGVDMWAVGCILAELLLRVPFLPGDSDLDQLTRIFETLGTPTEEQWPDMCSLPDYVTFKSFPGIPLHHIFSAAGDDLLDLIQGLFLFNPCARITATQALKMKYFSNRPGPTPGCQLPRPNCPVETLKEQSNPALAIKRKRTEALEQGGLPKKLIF
Sequence of Dual specificity protein kinase CLK2 (Homo sapiens) (P49760 whole entry, looked up): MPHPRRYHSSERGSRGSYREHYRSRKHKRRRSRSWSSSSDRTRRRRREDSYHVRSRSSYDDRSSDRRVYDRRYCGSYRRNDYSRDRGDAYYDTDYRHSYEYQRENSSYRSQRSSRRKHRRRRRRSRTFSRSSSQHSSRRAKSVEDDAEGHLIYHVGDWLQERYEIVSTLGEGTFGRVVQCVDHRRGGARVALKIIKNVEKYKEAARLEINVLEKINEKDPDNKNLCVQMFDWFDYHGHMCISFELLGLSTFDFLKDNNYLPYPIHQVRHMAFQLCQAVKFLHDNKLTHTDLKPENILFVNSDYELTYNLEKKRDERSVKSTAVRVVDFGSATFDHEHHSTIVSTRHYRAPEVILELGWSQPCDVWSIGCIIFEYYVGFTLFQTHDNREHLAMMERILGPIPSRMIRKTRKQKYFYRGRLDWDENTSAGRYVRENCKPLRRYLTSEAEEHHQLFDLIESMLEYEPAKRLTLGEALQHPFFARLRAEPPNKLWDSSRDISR

## CC#CC(=O)N1CCC[C@H]1c1nc(-c2ccc(C(=O)Nc3ccccn3)cc2)c2c(N)nccn12 [ACALABRUTINIB]
[1]
  Activity: 91%
[2]
  Activity: 76%
[3]
  Activity: 88%
[4]
  Activity: 87%
[5]
  Activity: 75%
[6]
  Activity: 88%
[7]
  Activity: 99%
[8]
  Activity: 91%
[9]
  Activity: 74%
[10]
  Activity: 90%
[11]
  inhibition in vivo at 300 µg/mL: 79%
[12]
  Activity: 86%
[13]
  Activity: 69%
[14]
  Activity: 94%
[15]
  Activity: 88%
[16]
  inhibition: Active
[17]
  Activity: 94%
[18]
  Activity: 77%
[19]
  Activity: 13%
[20]
  Activity: 90%
[21]
  Activity: 100%
[22]
  Activity: 67%
Splenocyte
  Activity: Active
[23]
  Activity: 87%
[24]
  Activity: 83%
[25]
  Activity: 84%
